These results are taken from PubChem BioAssay.

Assay [1] is described as follows: Her2 expression decrease, cell viability multiplex – SKBR3 breast tumor cells, AlphaScreen, ATP viability, primary screen (AID 461;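 active means Her2 level under about 52% in both replicate screens, with viability over 70% of control, limit read from the data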;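 on Her2 level: lower value means less Her2 protein in the cells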;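 on viability: percent of carrier control wells set as 100% viability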). The following applies: SKBR3 Her2 protein level, 18-24 h, measured here: SKBR3 viability, ATP luminescence, at 10 µM.
Assay [2] has as its target Receptor tyrosine-protein kinase erbB-2 (Homo sapiens) (UniProt P04626). Described as above. The conditions noted are these: 18-24 h, at 10 µM, stronger effect = lower value.
Assay [3] in a line: reduced viability of SK-BR-3 breast cancer cells – cell-based, 24 h, human, pilot screen (AID 572;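 active means viability at or below 10% of carrier control in both of two separate runs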;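 further: compound exposure lasted between 18 and 24 h rather than exactly 24 h; 100% = carrier-treated control wells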). The conditions noted are these: SK-BR-3 viability, CellTiter-Glo luminescence, at 10 µM, stronger effect = lower value.
The nature of assay [4]: HUVEC growth inhibition – cell-based, human, primary screen (AID 575).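 Further: 100% = median of untreated cell wells with 0.1% DMSO on each plate.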 The conditions noted are these: HUVEC proliferation, CellTiter-Glo luminescence, 72 h; at 10 µM; stronger effect = lower value. An outline of the steps:
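material = primary HUVEC, no more than 12 passages | input = 1250 cells per well | controls = vehicle and MePR control wells | measured by = CTG luminescence | times = 72 h compound incubation | format = collagen-coated 384-well format | read-out = % viability vs DMSO wells | doses = single 10 µM dose, 0.1% DMSO, from 5x medium stock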

Assay [5] can be described thus: H69AR cell proliferation blockers – human, duplicate replicates, primary screen (AID 580;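 active means viability at or under a set limit in both replicates, limit being median viability minus 3 SD, cut at about 48% in these data, passing the limit was not always enough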;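 further: 100% = mean luminescence of untreated wells and 0% = no signal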). The conditions noted are these: H69AR lung tumor cells viability, ATP luminescence, 72 h; at 10 µM; stronger effect = lower value.
Assay [6] can be described thus: MRP1 drug-resistance reversers in H69AR cells – cell-based, doxorubicin co-treatment, pilot screen (AID 601;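 active means viability loss from added drug above about 55%, and viability with drug at most 40%, in both replicates, limit read from the data, passing the limit was not always enough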). The following applies: CellTiter-Glo, 72 h, at 10 µM; for differential viability (reversal): stronger effect = higher value. In general terms: ATP-based viability assays read luminescence as a measure of living cells.
The nature of assay [7]: yeast transport mutant growth inhibition pilot in 384-well plates, post-Golgi transport modulator project (AID 636; in the data active means inhibition above about 31%). The conditions noted are these: absorbance 615 nm, about 18 h, stronger effect = higher value.
Assay [8] in a line: growth suppression of yeast trafficking mutant, preliminary HTS, modulators of trafficking downstream of Golgi apparatus project, 1536-format plate, OD 615 nm (AID 637; in the data active means inhibition above about 30%). The conditions noted are these: yeast transport mutant growth, absorbance 615 nm, 18 h; stronger effect = higher value.
[9] abbreviates: H69AR cells + 2 uM doxorubicin, measured here: viability with 2 uM doxorubicin, stronger effect = lower value.
The mark [10] stands for this setting: H69AR cells, compound alone cytotoxicity.

The viability is a read-out of living cells in per cent, often relative to untreated cells. For orientation: inhibition means the relative decrease from the control value, in per cent.

Active and inactive are the calls of the source.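 How the source made its calls, unless noted: active means viability at or below 30% in both replicate assays; inconclusive means viability at or below 30% in just one of the two assays; inactive means the rest.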

Receptor tyrosine-protein kinase erbB-2 (Homo sapiens), sequence (P04626 whole entry, looked up): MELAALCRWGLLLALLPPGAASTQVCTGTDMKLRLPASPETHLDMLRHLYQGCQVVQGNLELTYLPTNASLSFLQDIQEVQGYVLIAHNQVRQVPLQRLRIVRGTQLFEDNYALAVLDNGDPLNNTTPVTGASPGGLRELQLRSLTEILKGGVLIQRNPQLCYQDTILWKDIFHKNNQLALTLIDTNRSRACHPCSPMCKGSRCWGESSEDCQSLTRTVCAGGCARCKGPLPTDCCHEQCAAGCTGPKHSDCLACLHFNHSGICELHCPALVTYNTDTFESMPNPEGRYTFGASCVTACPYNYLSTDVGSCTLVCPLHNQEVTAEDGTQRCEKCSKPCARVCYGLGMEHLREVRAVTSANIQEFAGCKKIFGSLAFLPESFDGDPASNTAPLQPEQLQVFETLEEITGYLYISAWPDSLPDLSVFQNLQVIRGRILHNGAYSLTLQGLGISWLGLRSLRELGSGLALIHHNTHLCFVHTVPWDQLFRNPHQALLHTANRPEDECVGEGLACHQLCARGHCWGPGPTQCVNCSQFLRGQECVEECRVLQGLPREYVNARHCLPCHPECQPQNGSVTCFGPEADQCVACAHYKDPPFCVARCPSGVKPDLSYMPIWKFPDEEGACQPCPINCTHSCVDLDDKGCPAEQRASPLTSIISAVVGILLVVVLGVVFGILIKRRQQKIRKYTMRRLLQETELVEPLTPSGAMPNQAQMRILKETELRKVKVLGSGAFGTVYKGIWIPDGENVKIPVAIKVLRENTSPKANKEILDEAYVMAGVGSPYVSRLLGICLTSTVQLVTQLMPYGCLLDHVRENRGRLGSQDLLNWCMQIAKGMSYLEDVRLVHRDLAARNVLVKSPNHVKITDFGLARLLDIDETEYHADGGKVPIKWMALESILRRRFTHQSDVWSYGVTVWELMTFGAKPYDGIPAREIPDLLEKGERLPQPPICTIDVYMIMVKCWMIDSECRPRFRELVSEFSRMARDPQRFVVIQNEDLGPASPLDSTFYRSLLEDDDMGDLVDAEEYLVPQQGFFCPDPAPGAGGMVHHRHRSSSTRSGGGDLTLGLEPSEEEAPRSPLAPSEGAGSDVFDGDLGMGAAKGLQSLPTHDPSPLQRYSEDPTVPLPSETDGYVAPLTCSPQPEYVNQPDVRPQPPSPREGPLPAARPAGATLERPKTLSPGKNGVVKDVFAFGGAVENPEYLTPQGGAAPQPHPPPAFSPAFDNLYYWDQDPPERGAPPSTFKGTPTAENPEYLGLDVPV

`O=C1CC(c2ccco2)CC(O)=C1C=NCC1NCCc2ccccc21` (stereo not given): the viability was 78.5% in assay [1]; 78.5% (inactive) in assay [3]; 91.5% (inactive) in assay [4]; 90.7% (inactive) in assay [5]; 94.1% in assay [6] (setting [9]); 90.7% in assay [6] (setting [10]). In assay [2], the Her2 level is 98.5% (inactive). Besides, in assay [6] (H69AR cells + 2 uM doxorubicin), the differential viability (reversal) was -3.47% (inactive). For the same molecule, the inhibition was -0.92% (inactive) in assay [7] and 7.14% (inactive) in assay [8].
With `Cn1c(=O)c2c3c(sc2n2c(SCC(=O)c4ccc(Cl)cc4)nnc12)COC(C)(C)C3`, the viability was 119% in assay [1]; 119% (inactive) in assay [3]; 76.6% (inactive) in assay [4]; 79.7% (inactive) in assay [5]; 56.4% in assay [6] (setting [9]); 79.7% in assay [6] (setting [10]). Also, the Her2 level in assay [2] was 102% (inactive). The differential viability (reversal) in assay [6] (H69AR cells + 2 uM doxorubicin) is 23.3% (inactive). For the same molecule, the figures for the inhibition in assay [7] and in assay [8] were -0.91% (inactive) and -2.7% (inactive), respectively.
On to `Cc1ccnc(N2CCN(C(=O)CSc3nc4ccccc4nc3N3CCCCC3)CC2)c1`, for which the viability in assay [1] was 109%; in assay [3], 109% (inactive); in assay [4], 62% (inactive); in assay [5] it was 92.7% (inactive); in assay [6] (setting [9]) it was 83%; in assay [6] (setting [10]) it was 92.7%. Further, in assay [2], the Her2 level was 70.5% (inactive). The differential viability (reversal) in assay [6] (H69AR cells + 2 uM doxorubicin) was 9.7% (inactive). For the same molecule, the inhibition in assay [7] was -3.03% (inactive); in assay [8], -2.83% (inactive).
On to `CCN(CC)C(=O)C1CCC(CNS(=O)(=O)c2cccc3cccnc23)CC1` (stereo not given), for which the viability in assay [1] was 92%; in assay [3] it was 92% (inactive); in assay [4], 89.9% (inactive); in assay [5] it was 99.2% (inactive); in assay [6] (setting [9]) it was 97.1%; in assay [6] (setting [10]), 99.2%. In addition, the Her2 level in assay [2] is 97% (inactive). Besides, in assay [6] (H69AR cells + 2 uM doxorubicin), the differential viability (reversal) was 2.08% (inactive). For the same molecule, the inhibition in assay [7] was -1.87% (inactive); in assay [8] it was -2.3% (inactive).
As for `CC1(C)CC(=O)C(C=NCc2ccc3c(c2)OCO3)=C(O)C1`, the viability in assay [1] is 104%; in assay [3] it was 104% (inactive); in assay [4], 96.6% (inactive); in assay [5], 91.3% (inactive); in assay [6] (setting [9]), 86.3%; in assay [6] (setting [10]), 91.3%. In assay [2], the Her2 level is 95.5% (inactive). The differential viability (reversal) in assay [6] (H69AR cells + 2 uM doxorubicin) was 5% (inactive). Moreover, the inhibition in assay [7] is 0.65% (inactive); in assay [8] it was -4.92% (inactive).
With `Nc1c(C(=O)NCc2ccco2)nnn1Cc1ccccc1`, the viability in assay [1] was 85.5%; in assay [3], 85.5% (inactive); in assay [4] it was 92.1% (inactive); in assay [5] it was 96% (inactive); in assay [6] (setting [9]), 95.1%; in assay [6] (setting [10]), 96%. Moreover, the Her2 level in assay [2] was 102% (inactive). For the same molecule, the differential viability (reversal) in assay [6] (H69AR cells + 2 uM doxorubicin) is 0.935% (inactive). The inhibition is -6.32% (inactive) in assay [7] and 3.33% (inactive) in assay [8].
Regarding `CC(C)OC(=O)CSc1nnnn1-c1ccc2c(c1)OCCO2`, the viability in assay [1] was 99.5%; in assay [3], 99.5% (inactive); in assay [4], 99% (inactive); in assay [5], 88.6% (inactive); in assay [6] (setting [9]) it was 82.2%; in assay [6] (setting [10]), 88.6%. Moreover, the Her2 level in assay [2] is 84.5% (inactive). In addition, in assay [6] (H69AR cells + 2 uM doxorubicin), the differential viability (reversal) is 6.42% (inactive). In addition, the inhibition is -7.03% (inactive) in assay [7] and -2.33% (inactive) in assay [8].
On to `COc1ccc(CCNS(=O)(=O)c2ccc3c(c2)CCN3C(=O)CCC(=O)O)cc1OC`, for which the viability in assay [1] was 104%; in assay [3], 104% (inactive); in assay [4], 88.6% (inactive); in assay [5] it was 94.1% (inactive); in assay [6] (setting [9]), 89.8%; in assay [6] (setting [10]), 94.1%. The Her2 level in assay [2] was 89% (inactive). For the same molecule, in assay [6] (H69AR cells + 2 uM doxorubicin), the differential viability (reversal) is 4.3% (inactive). Besides, the inhibition is -2.37% (inactive) in assay [7] and -4.91% (inactive) in assay [8].
`Cc1cc(N2CCN(C)CC2)nc(N2CCOCC2)n1`: the viability in assay [1] is 105%; in assay [3] it was 105% (inactive); in assay [4], 97.7% (inactive); in assay [5], 92.2% (inactive); in assay [6] (setting [9]), 87.4%; in assay [6] (setting [10]), 92.2%. Also, the Her2 level in assay [2] is 89.5% (inactive). Besides, the differential viability (reversal) in assay [6] (H69AR cells + 2 uM doxorubicin) is 4.88% (inactive). The inhibition in assay [7] is -3.82% (inactive); in assay [8], -8.17% (inactive).
For `O=C(N1CCN(c2ccccc2F)CC1)C12CC3CC(CC(C3)C1)C2`, the viability in assay [1] is 88.5%; in assay [3], 88.5% (inactive); in assay [4] it was 93.7% (inactive); in assay [5] it was 89.9% (inactive); in assay [6] (setting [9]), 98.7%; in assay [6] (setting [10]), 89.9%. In addition, the Her2 level in assay [2] was 87.5% (inactive). Further, the differential viability (reversal) in assay [6] (H69AR cells + 2 uM doxorubicin) was -8.84% (inactive). For the same molecule, the inhibition in assay [7] is -5.6% (inactive); in assay [8] it was 3.97% (inactive).
In the case of `Cc1cc(NC(=O)C23CCC(C)(C(=O)O2)C3(C)C)no1` (stereo not given), the viability was 108% in assay [1]; 108% (inactive) in assay [3]; 96.7% (inactive) in assay [4]; 97.5% (inactive) in assay [5]; 89.2% in assay [6] (setting [9]); 97.5% in assay [6] (setting [10]). In assay [2], the Her2 level was 93% (inactive). In assay [6] (H69AR cells + 2 uM doxorubicin), the differential viability (reversal) was 8.27% (inactive). For the same molecule, the inhibition in assay [7] was -0.78% (inactive); in assay [8] it was 0.63% (inactive).
For `CC(=O)Nc1ccc(-c2cc3ccccc3o2)cc1`, the viability in assay [1] was 103%; in assay [3] it was 103% (inactive); in assay [4], 82.4% (inactive); in assay [5] it was 95.9% (inactive); in assay [6] (setting [9]), 83.9%; in assay [6] (setting [10]), 95.9%. In addition, in assay [2], the Her2 level is 89% (inactive). Further, in assay [6] (H69AR cells + 2 uM doxorubicin), the differential viability (reversal) was 12% (inactive). Further, the results for the inhibition in assay [7] and in assay [8] were -6.44% (inactive) and -5.08% (inactive), respectively.
For the molecule `CCCCN(CC)S(=O)(=O)N1CCC(C(=O)NCc2ccc(F)cc2)CC1`, the viability is 97% in assay [1]; 97% (inactive) in assay [3]; 109% (inactive) in assay [4]; 101% (inactive) in assay [5]; 101% in assay [6] (setting [9]); 101% in assay [6] (setting [10]). The Her2 level in assay [2] was 113% (inactive). Moreover, in assay [6] (H69AR cells + 2 uM doxorubicin), the differential viability (reversal) is 0.67% (inactive). The inhibition is -4.34% (inactive) in assay [7] and 2.62% (inactive) in assay [8].
On to `COC(=O)C1=CN(C)C=C(C(=O)OC)C1c1ccc(O)c(OC)c1`, for which the viability in assay [1] is 96.5%; in assay [3] it was 96.5% (inactive); in assay [4], 88.1% (inactive); in assay [5], 100% (inactive); in assay [6] (setting [9]), 93.4%; in assay [6] (setting [10]), 100%. The Her2 level in assay [2] is 98% (inactive). Besides, the differential viability (reversal) in assay [6] (H69AR cells + 2 uM doxorubicin) is 6.83% (inactive). For the same molecule, the inhibition in assay [7] was -3.16% (inactive); in assay [8], 4% (inactive).
Consider `CCOC(=O)c1ccc(Oc2nc(NC)nc(OC)n2)cc1`, for which the viability in assay [1] is 100%; in assay [3], 100% (inactive); in assay [4], 103% (inactive); in assay [5] it was 104% (inactive); in assay [6] (setting [9]), 98.8%; in assay [6] (setting [10]), 104%. Besides, the Her2 level in assay [2] is 108% (inactive). In assay [6] (H69AR cells + 2 uM doxorubicin), the differential viability (reversal) is 5.53% (inactive). In addition, the values for the inhibition in assay [7] and in assay [8] were -1.35% (inactive) and -6.67% (inactive), respectively.
